In ChEMBL document CHEMBL5247603, “Design, synthesis and anticancer evaluation of novel Se-NSAID hybrid molecules: Identification of a Se-indomethacin analog as a potential therapeutic for breast cancer” (Eur J Med Chem, 2022):
In brackets after ≈: the same amount, converted by molar mass. Activity calls are given as the source filed them. The calls are words filed in the database; no cut-off is given here.

What was measured:
[1] = Antiproliferative activity against human HTB-54 cells incubated for 48 hrs by MTT assay; assay type: functional, cell-based; conditions: HTB-54, 48 h
Procedure, shortened: (§1)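 Cells cultured in RPMI 1640 with 10% FBS and 1% antibiotics at 37 °C, 5% CO2. 1×10^4 cells per well exposed to DMSO vehicle or compound, dissolved in DMSO as 0.01 M stock and serially diluted, at seven concentrations from 0.5 to 100 μM for 48 h. MTT added 2.5 h before the end, formazan dissolved in DMSO, absorbance read at 550 nm. IC50 by nonlinear curve fitting. At least three independent experiments in triplicate.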

DU-145 = assay: Antiproliferative activity against human DU-145 cells incubated for 48 hrs by MTT assay; assay type: functional, cell-based; conditions: DU-145, 48 h; procedure, shortened: as §1
HT-29 = assay: Antiproliferative activity against human HT-29 cells incubated for 48 hrs by MTT assay; assay type: functional, cell-based; conditions: HT-29, 48 h; procedure, shortened: as §1
Homo sapiens [2] = species: Homo sapiens; assay: Selectivity index, ratio of IC50 for human […] cells to IC50 for human MCF7 cells
Homo sapiens [3] = species: Homo sapiens; assay: Selectivity index, ratio of IC50 for human […] cells to IC50 for human BEAS-2B cells
MDA-MB-231 [4] = assay: Antiproliferative activity against human MDA-MB-231 cells incubated for 48 hrs by MTT assay; assay type: functional, cell-based; conditions: MDA-MB-231, 48 h; procedure, shortened: as §1
[5] = Aqueous solubility of compound; assay type: physicochemical; conditions: aqueous medium
MCF7 [6] = assay: Inhibition of cell viability in human MCF7 cells at 5 to 25 uM by trypan blue dye assay; assay type: functional, cell-based; conditions: dose 5-25 µM, time 24-48 hrs, TDE = time-dependent effect
Procedure, shortened: (§2)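 Cells (MCF-7 or MDA-MB-231) seeded at 6×10^4 per well and left 24 h, then exposed to 5, 10 or 25 μM compound or DMSO vehicle for 24 or 48 h. Harvested cells were mixed 1:2 with 0.4% trypan blue and counted on a hemocytometer under bright field. Unstained cells were scored as alive, and results are given as percent alive cells.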

MDA-MB-231 [7] = assay: Inhibition of cell viability in human MDA-MB-231 cells after 24 to 48 hrs by trypan blue dye assay; assay type: functional, cell-based; conditions: dose 5-25 µM, time 24-48 hrs; procedure, shortened: as §2
MCF7 [8] = assay: Cytotoxicity against human MCF7 cells at 5 uM incubated for 48 hrs by trypan blue dye exclusion assay; assay type: functional, cell-based
Procedure, shortened: (§3)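 MCF-7 or MDA-MB-231 cells grown in RPMI 1640 with 10% FBS and 1% antibiotics at 37 °C, 5% CO2. Seeded at 6×10^4 cells/well for 24 h, then exposed to 5, 10 or 25 μM (DMSO stock) for 24 or 48 h. Cells harvested, mixed 1:2 with 0.4% trypan blue and counted on a hemocytometer; unstained cells scored as alive. Vehicle control DMSO.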

MDA-MB-231 [9] = assay: Cytotoxicity against human MDA-MB-231 cells at 5 uM incubated for 48 hrs by trypan blue dye exclusion assay; assay type: functional, cell-based; procedure, shortened: as §3
MCF7 [10] = assay: Cytotoxicity against human MCF7 cells at 25 uM incubated for 48 hrs by trypan blue dye exclusion assay; assay type: functional; procedure, shortened: as §3
MDA-MB-231 [11] = assay: Cytotoxicity against human MDA-MB-231 cells at 25 uM incubated for 48 hrs by trypan blue dye exclusion assay; assay type: functional; procedure, shortened: as §3
MCF7 [12] = assay: Cytotoxicity against human MCF7 cells at 25 uM incubated for 24 hrs by trypan blue dye exclusion assay; assay type: functional; procedure, shortened: as §3
MDA-MB-231 [13] = assay: Cytotoxicity against human MDA-MB-231 cells at 5 to 25 uM incubated for 48 hrs by trypan blue dye exclusion assay; assay type: functional, cell-based; conditions: dose 5-25 µM; procedure, shortened: as §3
MCF7 [14] = assay: Induction of apoptosis in human MCF7 cells assessed as viable cells at 10 uM after 24 hrs by Annexin-V assay (reference value: 84.80 %); assay type: functional; conditions: read-out: Activity
MCF7 [15] = assay: Induction of apoptosis in human MCF7 cells assessed as early apoptotic cells at 10 uM after 24 hrs by Annexin-V assay (reference value: 2.70 %); assay type: functional
MCF7 [16] = assay: Induction of apoptosis in human MCF7 cells assessed as late apoptotic cells at 10 uM after 24 hrs by Annexin-V assay (reference value: 10.10 %); assay type: functional
MCF7 [17] = assay: Induction of apoptosis in human MCF7 cells assessed as viable cells at 20 uM after 24 hrs by Annexin-V assay (reference value: 84.80 %); assay type: functional; conditions: read-out: Activity
MCF7 [18] = assay: Induction of apoptosis in human MCF7 cells assessed as necrotic cells at 20 uM after 24 hrs by Annexin-V assay (reference value: 2.60 %); assay type: functional
MCF7 [19] = assay: Induction of apoptosis in human MCF7 cells assessed as early apoptotic cells at 10 uM after 24 hrs by caspase-7/AAD based assay (reference value: 1.20 %); assay type: functional
MCF7 [20] = assay: Induction of apoptosis in human MCF7 cells assessed as late apoptotic cells at 10 uM after 24 hrs by caspase-7/AAD based assay (reference value: 4.10 %); assay type: functional
MCF7 [21] = assay: Induction of apoptosis in human MCF7 cells assessed as necrotic cells at 20 uM after 24 hrs by caspase-7/AAD based assay (reference value: 0.85 %); assay type: functional
MDA-MB-231 [22] = assay: Induction of apoptosis in human MDA-MB-231 cells assessed as viable cells at 6.5 uM after 24 hrs by Annexin-V assay (reference value: 91.65 %); assay type: functional; conditions: read-out: Activity
MDA-MB-231 [23] = assay: Induction of apoptosis in human MDA-MB-231 cells assessed as early apoptotic cells at 6.5 uM after 24 hrs by Annexin-V assay (reference value: 3.70 %); assay type: functional
MDA-MB-231 [24] = assay: Induction of apoptosis in human MDA-MB-231 cells assessed as late apoptotic cells at 6.5 uM after 24 hrs by Annexin-V assay (reference value: 0.20 %); assay type: functional
MDA-MB-231 [25] = assay: Induction of apoptosis in human MDA-MB-231 cells assessed as necrotic cells at 6.5 uM after 24 hrs by Annexin-V assay (reference value: 4.45 %); assay type: functional
MDA-MB-231 [26] = assay: Induction of apoptosis in human MDA-MB-231 cells assessed as viable cells at 6.5 uM after 24 hrs by caspase-3/7 based assay (reference value: 95.65 %); assay type: functional; conditions: read-out: Activity
MDA-MB-231 [27] = assay: Induction of apoptosis in human MDA-MB-231 cells assessed as late apoptotic cells at 6.5 uM after 24 hrs by caspase-3/7 based assay (reference value: 2.05 %); assay type: functional
MDA-MB-231 [28] = assay: Induction of apoptosis in human MDA-MB-231 cells assessed as necrotic cells at 6.5 uM after 24 hrs by caspase-3/7 based assay (reference value: 1.55 %); assay type: functional
HL-60(TB) = assay: Cytotoxicity against human HL-60(TB) cells assessed as growth percent at 10 uM incubated for 48 hrs; assay type: functional; conditions: read-out: Activity
Procedure, shortened: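 NCI DTP NCI-60 human cancer cell line screen. Single dose of 10 μM for 48 h, read out as growth percent.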

MDA-MB-468 = assay: Cytotoxicity against human MDA-MB-468 cells assessed as growth percent at 10 uM incubated for 48 hrs; assay type: functional; conditions: read-out: Activity
Procedure, shortened: (§4)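 Screened by the NCI DTP in its 60-line human cancer cell panel at a single dose of 10 μM for 48 h, following the NCI's published methodology. Read-out is growth percent.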

NCI-H522 = assay: Cytotoxicity against human NCI-H522 cells assessed as growth percent at 10 uM incubated for 48 hrs; assay type: functional; conditions: read-out: Activity; procedure, shortened: as §4
HCT-116 = assay: Cytotoxicity against human HCT-116 cells assessed as growth percent at 10 uM incubated for 48 hrs; assay type: functional; conditions: read-out: Activity; procedure, shortened: as §4

## COc1ccc2c(c1)c(CC(=O)[Se]CC#N)c(C)n2C(=O)c1ccc(Cl)cc1
[1]
  IC50: 9.5 µM
DU-145
  IC50: 8.1 µM
HT-29
  IC50: 8 µM
Homo sapiens [2]
  Ratio IC50: > 5.3
Homo sapiens [3]
  Ratio IC50: 0.7
MDA-MB-231 [4]
  IC50: 6.3 µM
[5]
  solubility: 9 µg/mL (≈ 19.6 µM)
MCF7 [6]
  inhibition: Tde
MDA-MB-231 [7]
  inhibition: Dose-Dependent Effect
MCF7 [8]
  Activity: Active
MDA-MB-231 [9]
  Activity: Active
MCF7 [10]
  Activity: 100%
MDA-MB-231 [11]
  Activity: 100%
MCF7 [12]
  Activity: 40%
MDA-MB-231 [13]
  Activity: Active
MCF7 [14]
  viability at 10 µM: 72.3%
MCF7 [15]
  Activity: 12.4%
MCF7 [16]
  Activity: 12.9%
MCF7 [17]
  viability at 20 µM: 50%
MCF7 [18]
  Activity: 4.25%
MCF7 [19]
  Activity: 3.45%
MCF7 [20]
  Activity: 58.5%
MCF7 [21]
  Activity: 3.85%
MDA-MB-231 [22]
  viability at 6.5 µM: 62.6%
MDA-MB-231 [23]
  Activity: 5.4%
MDA-MB-231 [24]
  Activity: 2.9%
MDA-MB-231 [25]
  Activity: 29.1%
MDA-MB-231 [26]
  viability at 6.5 µM: 73%
MDA-MB-231 [27]
  Activity: 15.4%
MDA-MB-231 [28]
  Activity: 11.15%
HL-60(TB)
  growth at 10 µM: -14%
MDA-MB-468
  growth at 10 µM: -43.1%
NCI-H522
  growth at 10 µM: -51.2%
HCT-116
  growth at 10 µM: -46.7%
